Bioassay records: PubChem BioAssay, several laboratories
A selection: hits, their analogues and other compounds. The true share with any hit is near 4.5%.
PERK inhibitor: blocks human PERK kinase; Q9NZJ5; CHO PERK-DD fusion, SEAP luminescence translation reporter; inhibition, % at 5.6 µM; 220,000 compounds, 0.17% hits;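 active = inhibition above the mean inhibition of all tested compounds plus 3 SD, set separately per screening campaign, cut at about 2.9% in these data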;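 note: PERK kinase domain activated by AP20187 dimerizer at 100 nM; 0% = DMSO with dimerizer and 100% = rapamycin at 8.4 µM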
NF-kB expr up: compounds increasing NF-kB expression in human neuronal cells. NF-kB reporter expression; active compounds read high. fold change at 12.5 µM. 190,000 compounds, 1.6% hits; in the data active = fold change above about 3.3
APP 5'UTR act: APP 5'UTR luciferase reporter activation; SH-SY5Y APP 5'UTR luciferase reporter, luminescence; zero percent = DMSO vehicle wells; activation, % at 2 µM; 190,000 compounds, 1% hits; AID 1276;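 active = activation above a set limit, based on mean plus 3 SD of controls, cut at about 140% in these data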
STAT1 act: increases IFN-gamma driven STAT1 reporter signal | NIH 3T3 STAT1-luciferase reporter, luminescence; 100% = IFN-gamma alone, no compound | 200,000 compounds, 2.6% hits | activation (% of control), % at 5.5 µM;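 active = activation above the screen-wide mean activation plus 3 SD, cut at about 130% in these data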;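 note: raw ratio to IFN-gamma control signal so 100% means no change and 0% no light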
AHR act: activators of human aryl hydrocarbon receptor; P35869; AHR-responsive luciferase reporter cells, luminescence; activation, % at 5 µM; 320,000 compounds, 2.5% hits; AID 2796; in the data active = activation above about 47%;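 note: 0% = vehicle wells and 100% = reference agonist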
Target sequence (P35869 whole entry, looked up): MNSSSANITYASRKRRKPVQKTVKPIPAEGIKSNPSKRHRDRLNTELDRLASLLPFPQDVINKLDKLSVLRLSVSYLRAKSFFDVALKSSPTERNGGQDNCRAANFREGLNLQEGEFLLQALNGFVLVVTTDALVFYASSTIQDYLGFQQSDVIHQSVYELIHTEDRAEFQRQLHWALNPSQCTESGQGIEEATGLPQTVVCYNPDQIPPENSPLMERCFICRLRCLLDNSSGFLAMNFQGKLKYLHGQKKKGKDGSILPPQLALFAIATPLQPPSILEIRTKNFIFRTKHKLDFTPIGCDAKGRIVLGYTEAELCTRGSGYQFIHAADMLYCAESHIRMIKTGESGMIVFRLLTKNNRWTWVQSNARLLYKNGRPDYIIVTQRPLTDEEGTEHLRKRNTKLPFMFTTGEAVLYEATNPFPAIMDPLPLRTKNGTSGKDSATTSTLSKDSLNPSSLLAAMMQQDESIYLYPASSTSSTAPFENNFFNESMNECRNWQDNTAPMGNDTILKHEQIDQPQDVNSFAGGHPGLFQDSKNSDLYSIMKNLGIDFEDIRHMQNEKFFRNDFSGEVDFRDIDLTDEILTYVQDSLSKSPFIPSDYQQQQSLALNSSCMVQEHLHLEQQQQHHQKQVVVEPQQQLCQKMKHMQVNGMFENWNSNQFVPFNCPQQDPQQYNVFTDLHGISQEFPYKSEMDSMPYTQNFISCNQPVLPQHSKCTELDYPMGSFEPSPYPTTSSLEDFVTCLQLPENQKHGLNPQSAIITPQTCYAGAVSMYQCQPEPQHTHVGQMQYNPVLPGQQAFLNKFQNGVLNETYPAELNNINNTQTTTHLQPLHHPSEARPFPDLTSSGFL
MDM2 E3 inh: inhibitors of human Mdm2 E3 ubiquitin ligase; cell-based MDM2 ubiquitination luciferase reporter, 2 h; 0 = plate control, 100 = twice control, blank-subtracted; signal enhancement, % at 5 µM; 210,000 compounds, 0.11% hits; AID 1230;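 active = signal enhancement of 30% or more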;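 note: luminescence tracks abundance of the self-degrading MDM2-luciferase fusion protein; higher signal means inhibition of MDM2 E3 ligase activity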
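Assay system: stable mammalian line carrying autodegrading MDM2–luciferase fusion reporter; Input: 2000 cells in each well; Compound dosing: single-point 5 µM; Schedule: 2 h compound exposure at 37 °C; Signal: SteadyLite luciferase luminescence after 15 min room-temperature reagent incubation; Evaluation: % luminescence enhancement versus blank-corrected plate control mean; Benchmarks: plate controls and plate blanks.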
Active calls of the source: *; / = no result shown.

SMILES | PERK inhibitor | NF-kB expr up | APP 5'UTR act | STAT1 act | AHR act | MDM2 E3 inh
Cc1ccc(C(=O)COC(=O)CNC(=O)c2ccccc2)s1 | / | / | / | / | 2 | /
COc1ccc(/C=N/NC(=O)c2ccoc2C)cc1OC | 1 | 1.6 | 26 | 132* | 7 | -1
Nc1c(C(=O)N2CCOCC2)sc2nc3c(cc12)CCC3 | 0 | 3.4* | 109 | 122 | 33 | -10
O=C(c1cc2ccccc2o1)c1cccs1 | 0 | 2.3 | / | 145* | 21 | -13
CCOC(=O)CCCSc1nc(-c2ccc3c(c2)OCO3)cc(C(F)(F)F)c1C#N | 1 | 1.2 | 19 | 101 | 2 | -16
COc1cccc2c1C(=O)c1c(O)c3c(c(O)c1C2=O)C[C@@](O)(C(=O)CO)C[C@@H]3O[C@H]1C[C@H](N)[C@H](O)[C@H](C)O1 | -1 | 3.8* | -95 | 265* | -4 | /
O=C1CC(c2ccco2)CC2=C1C1c3ccccc3C(=O)N1c1ccccc1N2 (stereo not drawn) | 0 | 8.4* | 19 | 101 | 4 | -13
CC(C)C(=O)Nc1ccc(NC(=O)c2ccccc2Cl)nc1 | -1 | 1.9 | 33 | 132* | 2 | -10
CCN(Cc1ccccc1)C(=O)c1oc2ccc(S(=O)(=O)N3CCOCC3)cc2c1C | / | / | / | / | 1 | /
CCN(CCn1cccn1)C(=O)CCc1nnc(-c2ccc3c(c2)OCO3)o1 | 1 | 1.4 | 6 | 117 | 9 | -11
S=C1NCCOCCOCCOCCOCCNC(=S)NCCOCCOCCOCCOCCN1 | 0 | 1.1 | 7 | 98 | 0 | 3
CC(NC(=O)c1cc(-c2ccccn2)nc2ccc(Cl)cc12)C1CCCO1 (stereo not drawn) | / | / | / | / | 52* | /
COc1ccc(C2=CC(c3ccco3)n3ncnc3N2)cc1 (stereo not drawn) | 1 | 1.1 | 4 | 103 | / | 3
CCc1ccc(NC(=O)c2ccc3c(=O)n4c(nc3c2)CCCCC4)cc1 | -1 | / | / | / | 3 | -6
Cc1cc(NC(=O)c2ccccc2)nc2c1c(=O)oc1ccccc12 | 2 | 0.7 | 5 | 107 | 24 | -7
CC(=O)N(c1cccc(C(F)(F)F)c1)c1nc(/C=C/C(=O)O)cs1 | 1 | / | / | / | 73* | /
CCN(CC)Cc1c(C(=O)N/N=C/c2c(Cl)cccc2Cl)nnn1-c1nonc1N | / | / | / | / | 4 | /
CCN1CCCC1CNC(=O)c1cc2c(-c3ccc(Cl)cc3)nn(C)c2s1 (stereo not drawn) | -2 | 0.51 | -1 | 94 | 59* | -9
COc1ccc(OC)c(Nc2nc(N)c([N+](=O)[O-])c(NCc3ccccc3)n2)c1 | 0 | / | / | / | 8 | 1
COc1ccc(Cl)cc1S(=O)(=O)N1CCC(C(=O)N2CCOCC2)CC1 | / | / | / | / | -2 | /
CC(Oc1ccccc1F)C(=O)NNC(=O)c1cccc(S(=O)(=O)N2CCN(C)CC2)c1 (stereo not drawn) | / | / | / | / | -1 | /
Cc1cccc(N(CC(=O)NCc2ccc(F)cc2)C(=O)c2ccco2)c1 | / | / | / | / | 3 | /
O=c1c2ccccc2c(/C=N/NS(=O)(=O)c2ccccc2)c(O)n1-c1ccccn1 | 1 | 1 | -16 | 97 | 9 | -8
Cc1cc(C)n(-c2ccc(C(=O)Nc3cccnc3Cl)cc2)n1 | 0 | 1.1 | -6 | 102 | 1 | -14
O=C(Cn1cnc([N+](=O)[O-])c1)NCCc1ccccc1 | / | / | / | / | -1 | /
SMILES | PERK inhibitor | NF-kB expr up | APP 5'UTR act | STAT1 act | AHR act | MDM2 E3 inh
CN(C)S(=O)(=O)c1ccc(C(=O)NC(=O)CSc2nncs2)cc1 | / | / | / | / | 0 | /
Cn1/c(=N/NC(=O)c2ccccc2F)sc2ccccc21 | 0 | 2 | 79 | 149* | 70* | 1
CCCc1cc(=O)oc2cc(OCC(=O)NCCCn3ccnc3)c(Cl)cc12 | / | / | / | / | 3 | /
Cc1ccc(O)c(NC(=O)C2=CC(c3cccs3)=NS(=O)(=O)N2C)c1 | / | / | / | / | 52* | /
O=C(N/N=C/c1cccc([N+](=O)[O-])c1)c1cc(-c2ccc3c4c(cccc24)CC3)n[nH]1 | 1 | 0.72 | 19 | 107 | 51* | -7
COC(=O)c1cn[nH]c1NC(=S)Nc1ccc(Cl)c(Cl)c1 | 1 | 0.91 | 222* | 145* | 48* | -11
O=C(Nc1ccc(Cl)cc1)c1ccc2c(c1)OCO2 | 1 | 6.8* | 193* | 139* | -3 | -35
O=C(Nc1ccccn1)c1onc2c1CCCC2 | 0 | 1.1 | 150* | 103 | 31 | -79
CC(=O)c1cccc(S(=O)(=O)NCCC(=O)NC2CCCCCC2)c1 | / | / | / | / | 0 | /
CC(C)(C)NC(=O)C[n+]1ccc(C(N)=O)cc1 | 1 | 6.2* | 6 | 92 | -1 | -20
CCOc1ccc(S(=O)(=O)N2CCN=C2c2ccccc2)c(C)c1C | / | / | / | / | 2 | /
Cc1cc(/C=N\NC(=O)COc2cccc3cccnc23)c(C)n1-c1ccc(Br)cc1 | 0 | 0.75 | -21 | 103 | 42 | 4
C=CCNC(=S)N/N=C/c1ccc(-c2ccc(Cl)cc2Cl)o1 | / | / | / | / | 61* | /
COc1cc(C(=O)Oc2ccccc2/C=N/NC(=O)c2ccc(Cl)cc2)cc(OC)c1OC | 0 | 1.7 | -40 | 131* | 5 | -7
O=C(/C=C/c1ccc(F)cc1)NCCC1=CCCCC1 | 1 | 2.3 | 24 | 117 | 3 | -7
C=CCNC(=O)COC(=O)C1CCN(S(=O)(=O)c2ccc3c(c2)OCCO3)CC1 | / | / | / | / | 4 | /
COCCn1c(N)c(Sc2ccc(C)cc2)c(=O)[nH]c1=O | / | / | / | / | -3 | /
Oc1csc(Cc2nc(-c3ccc(-c4ccccc4)cc3)cs2)n1 | 1 | 1.1 | 50 | 107 | 65* | -11
COc1ccc(-c2nc3ccccn3c2C=O)cc1 | 1 | 2.4 | 106 | 143* | 55* | -15
Cc1csc(NC(=O)c2cc3c(s2)CCCC3)n1 | 0 | 2.4 | 165* | 78 | 16 | -21
CN(C)CCNC(=S)Nc1ccc(-c2nc3ccccc3[nH]2)cc1 | 0 | 3.7* | 163* | 102 | 23 | -28
COCc1nn2c(N)c(-c3ccccc3)cnc2c1-c1ccccc1 | / | / | / | / | 14 | /
O=C(Nc1ccc([N+](=O)[O-])cc1)Nc1ccc2c(c1)OCCO2 | 0 | 4.5* | 132 | 134* | 5 | -30
Cn1ncc2c(N3CCC(Cc4ccccc4)CC3)ncnc21 | 1 | 0.96 | 44 | 86 | 73* | -4
O=C1CCN(S(=O)(=O)c2ccc(Cl)cc2)CCN1 | 1 | / | / | / | 0 | -1
SMILES | PERK inhibitor | NF-kB expr up | APP 5'UTR act | STAT1 act | AHR act | MDM2 E3 inh
O=C(CC(SCc1ccco1)c1ccc(O)cc1)c1cccs1 (stereo not drawn) | 0 | 5.4* | 71 | 118 | 7 | 1
Nc1cccc(-c2nc3ccccc3[nH]2)c1 | 0 | 2.3 | 69 | 122 | 22 | 1
CCCc1nc2ccc(NC(C)=O)cc2c(=O)n1Cc1ccc(Cl)cc1 | 0 | 3.7* | 105 | 143* | 27 | 25
COc1ccc(/C=N\NC(=O)c2ccccc2Br)cc1COc1ccc(F)cc1 | / | / | / | / | 1 | /
COC(=O)c1sc2nc(-c3ccco3)ccc2c1N | 0 | 1.5 | 162* | 141* | -1 | -5
COc1ccc(-c2cc3ncc(C(C)=O)c(C)n3n2)cc1 | 0 | 2.8 | 141* | 135* | 2 | -17
CCn1ccnc1CNC(=O)c1ccc(OC2CCN(C(=O)COC)CC2)cc1 | / | / | / | / | -2 | /
